The test system of one assay is Candida albicans. In words: Antifungal activity against Candida albicans. In kind it is functional. A digest of the protocol:
(§1)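 In vitro MIC determination by standard agar method, cited from earlier work; fungal strains tested were Candida albicans, Fusarium oxysporum, Aspergillus flavus, Aspergillus niger and Cryptococcus neoformans, with miconazole and fluconazole run as reference standards.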

The subject of assay [1] is Cryptococcus neoformans. In words: Antifungal activity against Cryptococcus neoformans up to 200 ug/ml. In kind it is functional, organism-based. A digest of the protocol: as §1
Assay [2] concerns Aspergillus flavus. In words: Antifungal activity against Aspergillus flavus. In kind it is functional. A digest of the protocol: as §1
For assay [3], the system named is Fusarium oxysporum. In words: Antifungal activity against Fusarium oxysporum. In kind it is functional. In short, it runs like this: as §1
Assay [4] deals with Aspergillus niger. In words: Antifungal activity against Aspergillus niger. In kind it is functional. In short, it runs like this:
as §1

Assay [5] concerns Cryptococcus neoformans. The assay is described as follows: Antifungal activity against Cryptococcus neoformans. In kind it is functional. A digest of the protocol: as §1
In assay [6] the test system is Aspergillus niger. The assay is described as follows: Antifungal activity against Aspergillus niger up to 200 ug/ml. In kind it is functional, organism-based. In short, it runs like this: as §1
The test system of assay [7] is Fusarium oxysporum. In words: Antifungal activity against Fusarium oxysporum up to 200 ug/ml. In kind it is functional, organism-based. A digest of the protocol: as §1
The subject of assay [8] is Aspergillus flavus. The assay is described as follows: Antifungal activity against Aspergillus flavus up to 200 ug/ml. In kind it is functional, organism-based. A digest of the protocol:
as §1

The values that follow come from ChEMBL document CHEMBL1759954, “Synthesis of some novel 3-(1-(1-substitutedpiperidin-4-yl)-1H-1,2,3-triazol-4-yl)-5-substituted phenyl-1,2,4-oxadiazoles as antifungal agents” (2011).

≈ marks a conversion by molar mass, not a printed value. Calls of active or inactive are those of the source. The rule behind the calls is not given here.

The term MIC denotes the lowest concentration that inhibits growth of the organism. Read a high MIC as weaker potency. As to `CN1CCC(n2cc(-c3noc(-c4ccc(Cl)cc4)n3)nn2)CC1`, the MIC in the assay on Candida albicans stood at 35 µg/mL (≈ 102 µM); in the assay with Aspergillus flavus [2], 15 µg/mL (≈ 43.5 µM); with Fusarium oxysporum [3], 50 µg/mL (≈ 145 µM); with Aspergillus niger [4], 15 µg/mL (≈ 43.5 µM). Also, the outcome in the assay with Cryptococcus neoformans [1] was inactive.
`CS(=O)(=O)N1CCC(n2cc(-c3noc(-c4ccccc4)n3)nn2)CC1`: the MIC against Candida albicans came to 50 µg/mL (≈ 134 µM); against Cryptococcus neoformans [5], 25 µg/mL (≈ 66.8 µM); against Aspergillus flavus [2] it was 40 µg/mL (≈ 107 µM); in the assay on Fusarium oxysporum [3] it was 30 µg/mL (≈ 80.1 µM); with Aspergillus niger [4], 40 µg/mL (≈ 107 µM).
In the case of `O=C(c1ccccc1)N1CCC(n2cc(-c3noc(-c4ccc(Cl)cc4)n3)nn2)CC1`, the MIC in the assay with Candida albicans was determined as 75 µg/mL (≈ 172 µM); against Cryptococcus neoformans [5], 100 µg/mL (≈ 230 µM); with Aspergillus flavus [2], 65 µg/mL (≈ 149 µM); against Fusarium oxysporum [3] it was 85 µg/mL (≈ 195 µM). Further, in the assay with Aspergillus niger [6], the result was inactive.
As to `CCN1CCC(n2cc(-c3noc(-c4ccccc4)n3)nn2)CC1`, the MIC amounted to 90 µg/mL (≈ 277 µM) with Candida albicans; 150 µg/mL (≈ 462 µM) in the assay with Cryptococcus neoformans [5]; 35 µg/mL (≈ 108 µM) in the assay with Aspergillus flavus [2]; 100 µg/mL (≈ 308 µM) in the assay on Fusarium oxysporum [3]; 47.5 µg/mL (≈ 146 µM) in the assay on Aspergillus niger [4].
For `O=C(c1ccc(Cl)cc1)N1CCC(n2cc(-c3noc(-c4ccccc4)n3)nn2)CC1`, in that order: 45 µg/mL (≈ 103 µM), 45 µg/mL (≈ 103 µM), 40 µg/mL (≈ 92 µM), 40 µg/mL (≈ 92 µM) and 42.5 µg/mL (≈ 97.7 µM).
As for `O=C(c1ccccc1)N1CCC(n2cc(-c3noc(-c4ccccc4)n3)nn2)CC1`, the MIC against Candida albicans is 90 µg/mL (≈ 225 µM); in the assay on Cryptococcus neoformans [5], 100 µg/mL (≈ 250 µM); against Aspergillus flavus [2], 65 µg/mL (≈ 162 µM). Besides, the outcome in the assay with Aspergillus niger [6] and with Fusarium oxysporum [7] was inactive.
Turning to `CS(=O)(=O)N1CCC(n2cc(-c3noc(-c4ccc(Cl)cc4)n3)nn2)CC1`, the MIC with Candida albicans was 30 µg/mL (≈ 73.4 µM); against Cryptococcus neoformans [5] it was 40 µg/mL (≈ 97.8 µM); against Aspergillus flavus [2], 15 µg/mL (≈ 36.7 µM); in the assay with Fusarium oxysporum [3] it was 35 µg/mL (≈ 85.6 µM); in the assay on Aspergillus niger [4], 15 µg/mL (≈ 36.7 µM).
As to `CC(=O)N1CCC(n2cc(-c3noc(-c4ccccc4)n3)nn2)CC1`, the MIC with Candida albicans was determined as 35 µg/mL (≈ 103 µM); in the assay on Fusarium oxysporum [3] it was 35 µg/mL (≈ 103 µM); against Aspergillus niger [4], 95 µg/mL (≈ 281 µM). Moreover, the outcome in the assay with Aspergillus flavus [8] and in the assay on Cryptococcus neoformans [1] was inactive.
Regarding `Cc1ccc(S(=O)(=O)N2CCC(n3cc(-c4noc(-c5ccccc5)n4)nn3)CC2)cc1`, the MIC in the assay with Candida albicans came to 60 µg/mL (≈ 133 µM); in the assay with Cryptococcus neoformans [5] it was 40 µg/mL (≈ 88.8 µM); in the assay with Aspergillus flavus [2], 45 µg/mL (≈ 99.9 µM); with Fusarium oxysporum [3], 70 µg/mL (≈ 155 µM); in the assay on Aspergillus niger [4] it was 37.5 µg/mL (≈ 83.2 µM).
The corresponding values for `CCCC(=O)N1CCC(n2cc(-c3noc(-c4ccccc4)n3)nn2)CC1` are 90 µg/mL (≈ 246 µM), 150 µg/mL (≈ 409 µM), 35 µg/mL (≈ 95.5 µM), 100 µg/mL (≈ 273 µM) and 47.5 µg/mL (≈ 130 µM).
For `Clc1ccc(COC(Cn2ccnc2)c2ccc(Cl)cc2Cl)c(Cl)c1` (stereo not given) [MICONAZOLE], in that order: 25 µg/mL (≈ 60.1 µM), 25 µg/mL (≈ 60.1 µM), 12.5 µg/mL (≈ 30 µM), 25 µg/mL (≈ 60.1 µM) and 12.5 µg/mL (≈ 30 µM).
With `c1ccc(-c2nc(-c3cn(C4CCNCC4)nn3)no2)cc1`, the MIC is 60 µg/mL (≈ 202 µM) in the assay on Candida albicans; 90 µg/mL (≈ 304 µM) in the assay with Cryptococcus neoformans [5]; 50 µg/mL (≈ 169 µM) in the assay with Aspergillus flavus [2]; 100 µg/mL (≈ 337 µM) against Fusarium oxysporum [3]; 100 µg/mL (≈ 337 µM) in the assay on Aspergillus niger [4].
Turning to `c1ccc(CN2CCC(n3cc(-c4noc(-c5ccccc5)n4)nn3)CC2)cc1`, the MIC against Candida albicans came out at 50 µg/mL (≈ 129 µM); against Cryptococcus neoformans [5] it was 70 µg/mL (≈ 181 µM); against Aspergillus flavus [2] it was 50 µg/mL (≈ 129 µM); against Fusarium oxysporum [3], 65 µg/mL (≈ 168 µM); with Aspergillus niger [4] it was 150 µg/mL (≈ 388 µM).
As to `CC(=O)N1CCC(n2cc(-c3noc(-c4ccc(Cl)cc4)n3)nn2)CC1`, the MIC against Candida albicans was 40 µg/mL (≈ 107 µM); with Aspergillus flavus [2] it was 150 µg/mL (≈ 402 µM); against Fusarium oxysporum [3], 30 µg/mL (≈ 80.5 µM); in the assay on Aspergillus niger [4] it was 70 µg/mL (≈ 188 µM). The result in the assay on Cryptococcus neoformans [1] was inactive.
As to `OC(Cn1cncn1)(Cn1cncn1)c1ccc(F)cc1F` [FLUCONAZOLE], the MIC against Candida albicans was determined as 5 µg/mL (≈ 16.3 µM); in the assay with Cryptococcus neoformans [5], 5 µg/mL (≈ 16.3 µM); in the assay with Aspergillus flavus [2], 5 µg/mL (≈ 16.3 µM); against Fusarium oxysporum [3], 5 µg/mL (≈ 16.3 µM); with Aspergillus niger [4], 10 µg/mL (≈ 32.7 µM).
As for `CC(C)(C)OC(=O)N1CCC(n2cc(-c3noc(-c4ccccc4)n3)nn2)CC1`, the minimal inhibitory concentration (MIC) in the assay on Candida albicans came to 80 µg/mL (≈ 202 µM); with Cryptococcus neoformans [5], 120 µg/mL (≈ 303 µM); against Aspergillus flavus [2] it was 85 µg/mL (≈ 214 µM); in the assay on Aspergillus niger [4], 100 µg/mL (≈ 252 µM). Further, in the assay with Fusarium oxysporum [7], the outcome was inactive.
Regarding `CCN1CCC(n2cc(-c3noc(-c4ccc(Cl)cc4)n3)nn2)CC1`, the minimum inhibitory concentration (MIC) was determined as 70 µg/mL (≈ 195 µM) with Candida albicans; 100 µg/mL (≈ 279 µM) against Cryptococcus neoformans [5]; 35 µg/mL (≈ 97.5 µM) in the assay on Aspergillus flavus [2]; 80 µg/mL (≈ 223 µM) in the assay with Fusarium oxysporum [3]; 40 µg/mL (≈ 111 µM) in the assay on Aspergillus niger [4].
In the case of `CCC(=O)N1CCC(n2cc(-c3noc(-c4ccc(Cl)cc4)n3)nn2)CC1`, the minimal inhibitory concentration (MIC) was determined as 35 µg/mL (≈ 90.5 µM) in the assay on Candida albicans, 30 µg/mL (≈ 77.6 µM) against Aspergillus flavus [2], 40 µg/mL (≈ 103 µM) in the assay with Fusarium oxysporum [3] and 100 µg/mL (≈ 259 µM) against Aspergillus niger [4]. Also, the outcome in the assay on Cryptococcus neoformans [1] was inactive.
Regarding `CCC(=O)N1CCC(n2cc(-c3noc(-c4ccccc4)n3)nn2)CC1`, the results for the MIC with Candida albicans, against Aspergillus flavus [2] and in the assay on Fusarium oxysporum [3] were 50 µg/mL (≈ 142 µM), 30 µg/mL (≈ 85.1 µM) and 60 µg/mL (≈ 170 µM), respectively. Moreover, the outcome with Cryptococcus neoformans [1] and in the assay with Aspergillus niger [6] was inactive.
On to `CN1CCC(n2cc(-c3noc(-c4ccccc4)n3)nn2)CC1`, for which the MIC with Candida albicans amounted to 50 µg/mL (≈ 161 µM); in the assay with Aspergillus flavus [2] it was 30 µg/mL (≈ 96.7 µM); against Fusarium oxysporum [3], 60 µg/mL (≈ 193 µM). The outcome with Cryptococcus neoformans [1] and in the assay with Aspergillus niger [6] was inactive.
